Assay results published in paper PMC10826612 (Food Chemistry: X, 2024).

Key:
tyrosinase (TYR) [1] = molecular target: T1, tyrosinase (TYR) (Agaricus bisporus, UniProt C7FF04); experiment: Kinetic analysis of TYR; format: biochemical; conditions: Lineweaver-Burk plot
tyrosinase (TYR) [2] = molecular target: T1, tyrosinase (TYR); experiment: Fluorescence quenching titration of TYR; format: binding
tyrosinase (TYR) [3] = molecular target: T1, tyrosinase (TYR); experiment: ANS fluorescence assay; format: binding; conditions: 6f 60 µM (533 nm at 0 µM)
HEK-293 cells = experiment: CCK-8 cell viability assay; format: cell-based, human; conditions: in words
Procedure, shortened: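 Log-phase HEK-293 cells were seeded at 1 × 10^5 cells/well and held at 37 °C for 24 h. They were then exposed for 24 h to test compound at 4, 12, 36 or 108 µM, prepared in PBS. Wells were washed twice with PBS, and medium containing 10 % CCK-8 was added. Absorbance at 450 nm was read after 2 h.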

tyrosinase (TYR) [4] = molecular target: T1, tyrosinase (TYR); experiment: UV spectra measurement of TYR with inhibitor; format: binding
tyrosinase (TYR) [5] = molecular target: T1, tyrosinase (TYR); experiment: CD spectroscopy of TYR secondary structure; format: binding; conditions: molar ratio 1:6

T1 sequence (C7FF04 1-392): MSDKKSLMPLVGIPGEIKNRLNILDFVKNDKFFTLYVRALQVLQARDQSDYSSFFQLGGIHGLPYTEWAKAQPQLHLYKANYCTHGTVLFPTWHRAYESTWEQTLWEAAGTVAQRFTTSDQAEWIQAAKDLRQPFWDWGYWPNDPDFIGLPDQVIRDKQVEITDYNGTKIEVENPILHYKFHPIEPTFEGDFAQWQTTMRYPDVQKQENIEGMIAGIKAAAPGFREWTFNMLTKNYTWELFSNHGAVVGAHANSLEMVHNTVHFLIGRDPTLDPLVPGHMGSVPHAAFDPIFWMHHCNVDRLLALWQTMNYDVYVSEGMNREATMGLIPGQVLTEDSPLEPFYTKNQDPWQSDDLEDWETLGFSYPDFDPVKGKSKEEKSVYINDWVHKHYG

For `CCCc1cc(=O)oc2cc(OCc3cc(=O)c(O)co3)ccc12` [Compound 6f], the inhibition type (tyrosinase (TYR) [1]) was “mixed-type inhibitor”, the “quenching constant Kq” value (tyrosinase (TYR) [2]; Stern-Volmer plot) was 3.95 × 10^12 L/mol S^-1 and the “number of binding sites n” value (tyrosinase (TYR) [2]; double reciprocal equation) was 1.12. The “mode of action on TYR (quenching type)” value (tyrosinase (TYR) [2]; multispectral experiments) was “static quenching”, the “maximum emission wavelength of ANS-TYR fluorescence” value (tyrosinase (TYR) [3]) was 500 nm and the cytotoxicity (HEK-293 cells) was “low cytotoxicity”. For the same compound, the “effect on the UV absorption peak of TYR at 280 nm” value (tyrosinase (TYR) [4]) was “significantly reduced the absorption peak of TYR at 280 nm”, the “α-Helix content of TYR” value (tyrosinase (TYR) [5]) was 32.50% and the “β-Turn content of TYR” value (tyrosinase (TYR) [5]) was 17.20%. For the same compound, the “β-sheet content of TYR” value (tyrosinase (TYR) [5]) was 17.50%.
